According to ChEMBL document CHEMBL1138269, “Antimicrobial lexitropsins containing amide, amidine, and alkene linking groups” (J Med Chem, 2007):
≈ marks a conversion by molar mass, not a printed value.

Assays:
Format in all cases: functional
Staphylococcus aureus [1] = test: Antibacterial activity against methicillin-resistant Staphylococcus aureus clinical isolate 5
Procedure, shortened: (§1)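 Broth microdilution MIC against clinical S. aureus isolates (incl. MRSA), run per NCCLS guidelines in 96-well plates. Test sample dissolved in sterile water to a 200 µg mL-1 working concentration, then doubling dilutions in Mueller-Hinton broth. Incubated at 37 °C, growth read visually plus resazurin indicator. MIC reported in µg/mL.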

Enterococcus faecalis = test: Antibacterial activity against Streptococcus faecalis NCTC 775
Procedure, shortened: (§2)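 Broth microdilution in Mueller-Hinton broth. Samples were dissolved in sterile water to 200 µg mL-1 as the working solution and doubling dilutions were made across rows. Plates were incubated at 37 °C and inspected visually, with resazurin added as growth indicator. MIC reported in µg mL-1.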

Candida albicans = test: Antifungal activity against Candida albicans NCPF 3179; conditions: Candida albicans; read-out: MIC
Procedure, shortened: (§3)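 Antifungal microdilution in Sabouraud broth. Test sample at 200 µg mL-1 working solution in sterile water was serially doubled down successive rows. Incubation was at 25 °C, followed by visual growth check and addition of resazurin indicator. Read-out is MIC in µg mL-1.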

Staphylococcus aureus [2] = test: Antibacterial activity against methicillin-resistant Staphylococcus aureus clinical isolate 1; procedure, shortened: as §1
Staphylococcus aureus [3] = test: Antibacterial activity against methicillin-sensitive Staphylococcus aureus NCTC 6571; procedure, shortened: as §2
[4] = system: Mycolicibacterium fortuitum; test: Antibacterial activity against Mycobacterium fortuitum NCTC 10394; procedure, shortened: as §2
Staphylococcus aureus [5] = test: Antibacterial activity against methicillin-resistant Staphylococcus aureus clinical isolate 4; procedure, shortened: as §1
Staphylococcus aureus [6] = test: Antibacterial activity against methicillin-resistant Staphylococcus aureus clinical isolate 2; procedure, shortened: as §1
Aspergillus niger = test: Antifungal activity against Aspergillus niger IMI 149007; procedure, shortened: as §3
Staphylococcus aureus [7] = test: Antibacterial activity against methicillin-resistant Staphylococcus aureus clinical isolate 3; procedure, shortened: as §1
[8] = Enterococcus faecalis, NCTC 775, read-out: MIC
[9] = Staphylococcus aureus, NCTC 6571, read-out: MIC

SMILES | MIC (Staphylococcus aureus [1]) [µg/mL] | MIC (Enterococcus faecalis; [8]) [µg/mL] | MIC (Candida albicans) [µg/mL] | MIC (Staphylococcus aureus [2]) [µg/mL] | MIC (Staphylococcus aureus [3]; [9]) [µg/mL] | MIC [4] [µg/mL] | MIC (Staphylococcus aureus [5]) [µg/mL] | MIC (Staphylococcus aureus [6]) [µg/mL] | MIC (Aspergillus niger) [µg/mL] | MIC (Staphylococcus aureus [7]) [µg/mL] | MIC (Enterococcus faecalis) [µg/mL] | MIC (Staphylococcus aureus [3]) [µg/mL]
CN(C)CCCNC(=O)c1cc(NC(=O)c2cc(NC(=O)c3cc(/C=C/c4ccc([N+](=O)[O-])cc4)cn3C)cn2C)cn1C | > 64 | 50 (≈ 83.2 µM) | > 50 | > 64 | 50 (≈ 83.2 µM) | > 50 | > 64 | > 64 | > 50 | > 64 | – | –
COc1cccc(/C=C/c2cccc(C(=O)Nc3cc(C(=O)Nc4nc(C(=O)NCCCN(C)C)c(CCC(C)C)s4)n(C)c3)c2)c1 | 32 (≈ 48.7 µM) | > 50 | > 50 | 32 (≈ 48.7 µM) | > 50 | > 50 | 32 (≈ 48.7 µM) | 32 (≈ 48.7 µM) | > 50 | 32 (≈ 48.7 µM) | – | –
Cn1cc(NC(=O)c2cc(NC(=O)c3ccc(/C=C/c4nc5ccccc5o4)cc3)cn2C)cc1C(=O)NCCN1CCOCC1 (stereo in doubt; 79) | 1 (≈ 1.61 µM) | – | > 50 | 1 (≈ 1.61 µM) | – | > 50 | 1 (≈ 1.61 µM) | 16 (≈ 25.7 µM) | > 50 | 1 (≈ 1.61 µM) | 25 (≈ 40.2 µM) | 13 (≈ 20.9 µM)
COc1cccc(/C=C/c2ccc(C(=O)Nc3cc(C(=O)Nc4cc(C(=O)NCCCN(C)C)n(C)c4)n(C)c3)cc2)c1 | 6.25 (≈ 10.7 µM) | > 50 | > 50 | 6.25 (≈ 10.7 µM) | 6 (≈ 10.3 µM) | > 50 | 6.25 (≈ 10.7 µM) | 6.25 (≈ 10.7 µM) | 50 (≈ 85.8 µM) | 6.25 (≈ 10.7 µM) | – | –
CSc1ccc(/C=C/c2ccc(C(=O)Nc3cc(C(=O)Nc4cc(C(=O)NCCN5CCOCC5)n(C)c4)n(C)c3)cn2)cc1 | 0.5 (≈ 0.796 µM) | > 50 | > 50 | 0.5 (≈ 0.796 µM) | 6 (≈ 9.56 µM) | > 50 | 1 (≈ 1.59 µM) | 4 (≈ 6.37 µM) | > 50 | 2 (≈ 3.19 µM) | – | –
COc1cccc(/C=C/c2ccc(C(=O)Nc3cc(C(=O)Nc4cc(C(=O)NCCN5CCOCC5)n(C)c4)n(C)c3)cc2)c1 | 4 (≈ 6.55 µM) | 50 (≈ 81.9 µM) | > 50 | 2 (≈ 3.27 µM) | 6 (≈ 9.82 µM) | > 50 | 4 (≈ 6.55 µM) | 4 (≈ 6.55 µM) | > 50 | 4 (≈ 6.55 µM) | – | –
Cn1cc(NC(=O)c2cc(NC(=O)c3csc(/C=C/c4ccc5ccccc5n4)n3)cn2C)cc1C(=O)NCCN1CCOCC1 | 8 (≈ 12.5 µM) | 25 (≈ 39.1 µM) | > 50 | 8 (≈ 12.5 µM) | 3 (≈ 4.7 µM) | > 50 | 8 (≈ 12.5 µM) | 8 (≈ 12.5 µM) | > 50 | 8 (≈ 12.5 µM) | – | –
COc1ccc(/C=C/c2ccc3cc(C(=O)Nc4cc(C(=O)Nc5cc(C(=O)NCCN6CCOCC6)n(C)c5)n(C)c4)ccc3n2)cc1 | > 64 | 25 (≈ 37.8 µM) | > 50 | 4 (≈ 6.04 µM) | > 50 | > 50 | > 64 | > 64 | 50 (≈ 75.6 µM) | > 64 | – | –
Cn1cc(NC(=O)c2cc(NC(=O)c3cc(/C=C/c4cnc5ccccc5c4)cn3C)cn2C)cc1C(=O)NCCN1CCOCC1 | 16 (≈ 25.2 µM) | > 50 | > 50 | 4 (≈ 6.3 µM) | > 50 | > 50 | > 64 | > 64 | > 50 | > 64 | – | –
Cn1cc(NC(=O)c2cc(NC(=O)c3ccc(/C=C/c4ccncc4)cc3)cn2C)cc1C(=O)NCCN1CCOCC1 | 0.5 (≈ 0.86 µM) | 25 (≈ 43 µM) | 50 (≈ 86 µM) | 0.5 (≈ 0.86 µM) | 2 (≈ 3.44 µM) | > 50 | 1 (≈ 1.72 µM) | 2 (≈ 3.44 µM) | > 50 | 1 (≈ 1.72 µM) | – | –
CC(C)c1sc(NC(=O)c2cc(NC(=O)c3cc(NC(=O)c4cccc(Cl)c4)cn3C)cn2C)nc1C(=O)NCCCN(C)C | 2 (≈ 3.06 µM) | 6 (≈ 9.19 µM) | > 50 | 11 (≈ 16.8 µM) | 13 (≈ 19.9 µM) | > 50 | 0.5 (≈ 0.765 µM) | 11 (≈ 16.8 µM) | > 50 | 11 (≈ 16.8 µM) | – | –
Cn1cc(NC(=O)c2cc(NC(=O)c3cc(NC(=O)c4cccc(Cl)c4)cn3C)cn2C)cc1C(=O)NCCc1ccccn1 | > 64 | > 50 | > 50 | > 64 | > 50 | > 50 | > 64 | > 64 | > 50 | > 64 | – | –
Cn1cccc1/C=C/c1ccc(C(=O)Nc2cc(C(=O)Nc3cc(C(=O)NCCN4CCOCC4)n(C)c3)n(C)c2)cc1 | 16 (≈ 27.4 µM) | 13 (≈ 22.3 µM) | > 50 | 4 (≈ 6.85 µM) | 3 (≈ 5.14 µM) | > 50 | 16 (≈ 27.4 µM) | 16 (≈ 27.4 µM) | > 50 | 16 (≈ 27.4 µM) | – | –
